Experimental data: ChEMBL document CHEMBL1137254, “Structurally simple, potent, Plasmodium selective farnesyltransferase inhibitors that arrest the growth of malaria parasites” (J Med Chem, 2006)

Columns and labels:
[1] = molecular target: T1, Protein farnesyltransferase (PFT) (Plasmodium falciparum) (UniProt Q5EI73+Q5EI74); assay: Inhibition of Plasmodium falciparum PFT at 50 nM
[2] = molecular target: T1, Protein farnesyltransferase (PFT) (Plasmodium falciparum); assay: Inhibition of Plasmodium falciparum PFT at 5 nM
[3] = Cmax in mouse at 50 mg/kg, po; format: ADME, organism-based; set-up: dose 50 mg/kg, route oral; settings: in vivo
In short: (§1)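 Oral gavage at 50 mg/kg in 90% saline, 3% ethanol, 7% Tween; inhibitor concentration in plasma followed over 5 h. Values are averages of three animals per species (mice or rats). Reported parameters are AUC, Cmax, Tmax and elimination t1/2.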

[4] = AUC in mouse at 50 mg/kg, po; format: ADME, organism-based; set-up: dose 50 mg/kg, route oral; settings: plasma
In short: as §1

Plasmodium falciparum [5] = assay: Inhibition of Plasmodium falciparum K1 growth as reduced [3H]hypoxanthine incorporation; format: functional; settings: K1, 72 h, read-out: ED50 (the source's name)
In short: (§2)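 Inhibitor in DMSO was added to P. falciparum culture (0.5% parasitemia, 0.5% hematocrit) in RPMI-1640 with 20% human A+ plasma. Cultures were held 48 h at 37 °C under 5% CO2/5% O2/90% N2, then pulsed with [8-3H]hypoxanthine (0.3 μCi) for 24 h more. Cells were harvested and counted by β-scintillation. Background from uninfected RBCs was subtracted, with DMSO set as 100%. ED50 was obtained by linear regression.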

[6] = Half life in mouse at 50 mg/kg, po; format: ADME, organism-based; set-up: dose 50 mg/kg, route oral; settings: in vivo, read-out: beta t1/2
In short: as §1

[7] = Tmax in mouse at 50 mg/kg, po; format: ADME, organism-based; set-up: dose 50 mg/kg, route oral; settings: in vivo
In short: as §1

[8] = molecular target: T2, Protein farnesyltransferase (PFT) (Plasmodium falciparum, UniProt Q5EI73+Q5EI74); assay: Inhibition of Plasmodium falciparum PFT; format: protein-complex assay
T2 sequence (Q5EI73 whole entry): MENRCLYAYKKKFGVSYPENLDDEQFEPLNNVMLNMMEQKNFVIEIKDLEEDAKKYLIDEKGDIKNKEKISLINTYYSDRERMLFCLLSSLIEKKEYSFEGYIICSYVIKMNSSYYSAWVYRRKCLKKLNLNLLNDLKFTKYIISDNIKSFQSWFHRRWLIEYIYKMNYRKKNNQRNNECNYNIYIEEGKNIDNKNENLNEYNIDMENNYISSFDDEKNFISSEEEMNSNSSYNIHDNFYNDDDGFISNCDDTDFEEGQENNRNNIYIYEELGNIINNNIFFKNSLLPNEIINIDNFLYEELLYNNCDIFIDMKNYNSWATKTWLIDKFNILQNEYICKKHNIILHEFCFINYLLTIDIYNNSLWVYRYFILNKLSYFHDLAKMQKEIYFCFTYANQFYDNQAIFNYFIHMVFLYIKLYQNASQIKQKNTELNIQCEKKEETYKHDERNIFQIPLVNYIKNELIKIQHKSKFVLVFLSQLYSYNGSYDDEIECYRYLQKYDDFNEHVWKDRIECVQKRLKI
T2 sequence (Q5EI74 whole entry): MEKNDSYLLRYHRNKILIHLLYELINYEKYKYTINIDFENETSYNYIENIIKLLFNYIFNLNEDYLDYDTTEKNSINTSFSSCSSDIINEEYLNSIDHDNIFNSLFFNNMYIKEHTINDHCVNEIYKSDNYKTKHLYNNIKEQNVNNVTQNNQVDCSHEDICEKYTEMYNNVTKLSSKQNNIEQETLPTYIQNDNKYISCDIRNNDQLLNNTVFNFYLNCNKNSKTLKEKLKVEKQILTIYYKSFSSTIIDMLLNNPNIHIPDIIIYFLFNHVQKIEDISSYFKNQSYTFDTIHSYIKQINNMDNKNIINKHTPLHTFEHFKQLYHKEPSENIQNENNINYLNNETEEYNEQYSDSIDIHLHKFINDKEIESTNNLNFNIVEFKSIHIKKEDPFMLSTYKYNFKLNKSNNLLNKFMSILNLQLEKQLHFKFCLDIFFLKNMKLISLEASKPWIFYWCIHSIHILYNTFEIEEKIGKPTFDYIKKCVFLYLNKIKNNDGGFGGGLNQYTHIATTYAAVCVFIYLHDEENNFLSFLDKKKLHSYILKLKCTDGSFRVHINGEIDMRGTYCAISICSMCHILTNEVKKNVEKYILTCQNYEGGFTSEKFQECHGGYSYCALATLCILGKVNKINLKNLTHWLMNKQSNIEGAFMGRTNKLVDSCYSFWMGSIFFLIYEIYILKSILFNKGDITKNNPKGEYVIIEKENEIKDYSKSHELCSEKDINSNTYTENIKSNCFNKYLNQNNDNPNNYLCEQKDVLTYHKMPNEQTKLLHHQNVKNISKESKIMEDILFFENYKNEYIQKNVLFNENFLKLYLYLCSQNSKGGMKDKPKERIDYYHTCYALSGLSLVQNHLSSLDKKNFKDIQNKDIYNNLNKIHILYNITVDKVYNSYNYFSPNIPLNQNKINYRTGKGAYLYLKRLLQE

Plasmodium falciparum [9] = assay: Inhibition of Plasmodium falciparum 3D7 growth as reduced [3H]hypoxanthine incorporation; format: functional; settings: 3D7, 72 h, read-out: ED50 (the source's name)
In short: as §2

[10] = molecular target: T1, Protein farnesyltransferase (PFT) (Plasmodium falciparum); assay: Selectivity for inhibition of Plasmodium falciparum PFT over rat PFT; format: protein-complex assay
[11] = Apparent permeability in Caco-2 cells; format: ADME, cell-based; settings: human
Mus musculus = species: Mus musculus; assay: Half life in mouse liver microsome; format: ADME; settings: microsomes
In short: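 Pooled female liver microsomes were preincubated at 37 °C for 10 min in phosphate buffer with MgCl2, EDTA, an NADPH regenerating system and glucose-6-phosphate dehydrogenase. Inhibitor was then added in DMSO. Samples were quenched with acetonitrile plus internal standard at set time points and frozen at −20 °C. Parent and metabolites were quantified by LC/MS to give t1/2.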

| Structure (SMILES) | inhibition [1] | inhibition [2] | also measured |
| --- | --- | --- | --- |
| Cc1ccc(CN(CCN(Cc2cncn2C)c2ccc(C#N)cc2)S(=O)(=O)c2cn(C)cn2)cc1 | 54% | 45% |  |
| Cn1cnc(S(=O)(=O)N(CCN(Cc2c[nH]cn2)c2ccccc2)Cc2ccccc2)c1 | 32% |  |  |
| Cn1cnc(S(=O)(=O)N(CCN(Cc2cncn2C)c2ccc(C#N)cc2)Cc2ccccc2)c1 | 98% | 86% | Cmax [3]: 740 nM; AUC [4]: 1.87 µM·h; EC50 (Plasmodium falciparum [5]): 367 nM; half-life [6]: 95.9 min; Tmax [7]: 30 min |
| Cn1cncc1CN(CCN(Cc1ccccc1)S(=O)(=O)c1ccccn1)c1ccc(C#N)cc1 | 95% | 64% | Tmax [7]: 30 min |
| C=C(Br)CN(CCN(Cc1cncn1C)c1ccc(C#N)cc1)S(=O)(=O)c1cn(C)cn1 | 80% | 25% |  |
| O=S(=O)(c1cccs1)N(CCN(Cc1c[nH]cn1)c1ccccc1)Cc1ccccc1 | 5% |  |  |
| Cn1cnc(S(=O)(=O)N(CCN(Cc2cncn2C)c2ccc(C#N)cc2)CC(=O)NC(C)(C)C)c1 | 6% | 4% | IC50 [8]: > 1000 nM |
| Cn1cnc(S(=O)(=O)N(CCN(Cc2cncn2C)c2ccc(C#N)cc2)CC2CCNCC2)c1 | 5% | 5% |  |
| Cn1cnc(S(=O)(=O)N(CCN(Cc2c[nH]cn2)c2ccc(Br)cc2)Cc2ccccc2)c1 | 80% |  |  |
| Cn1cnc(S(=O)(=O)N(CCN(Cc2cncn2C)c2ccc(C#N)cc2)Cc2cccc(C#N)c2)c1 | 89% | 45% | EC50 (Plasmodium falciparum [5]): 1800 nM; EC50 (Plasmodium falciparum [9]): 350 nM |
| Cn1cnc(S(=O)(=O)N(CCN(Cc2cncn2C)c2ccc(C#N)cc2)Cc2ccc(C#N)cc2)c1 | 48% | 24% | Selectivity ratio [10]: 3.7; IC50 [8]: 95 nM |
| Cn1cnc(S(=O)(=O)N(CCN(Cc2cncn2C)c2ccc(C#N)cc2)CC2CCCCC2)c1 | 93% | 63% | Selectivity ratio [10]: 1.7; IC50 [8]: 4.5 nM; Papp [11]: 1.5 ×10⁻⁶ cm/s |
| Cn1cnc(S(=O)(=O)N(CCN(Cc2cncn2C)c2ccc(C#N)cc2)Cc2ccc(-n3cccc3)cc2)c1 | 85% | 39% |  |
| Cn1cnc(S(=O)(=O)N(CCN(Cc2cncn2C)c2ccc(C#N)cc2)Cc2cccc(-n3cccc3)c2)c1 | 74% | 37% | EC50 (Plasmodium falciparum [5]): 4000 nM; EC50 (Plasmodium falciparum [9]): 2500 nM |
| Cn1cncc1CN(CCN(Cc1ccccc1)S(=O)(=O)c1ccccc1)c1ccc(C#N)cc1 | 69% | 18% | Selectivity ratio [10]: 1.5; IC50 [8]: 8.9 nM |
| Cn1cnc(S(=O)(=O)N(CCN(Cc2cncn2C)c2ccc(C#N)cc2)Cc2cccnc2)c1 | 74% | 18% |  |
| O=S(=O)(c1ccc2ccccc2c1)N(CCN(Cc1c[nH]cn1)c1ccccc1)Cc1ccccc1 | 0% |  |  |
| Cn1cnc(S(=O)(=O)N(CCN(Cc2cncn2C)c2ccc(C#N)cc2)CC2CCN(c3ncccn3)CC2)c1 | 96% | 74% |  |
| CC(C)C(=O)N(CCN(Cc1cncn1C)c1ccc(C#N)cc1)Cc1ccccc1 | 61% | 0% |  |
| CC(=O)N1CCC(CN(CCN(Cc2cncn2C)c2ccc(C#N)cc2)S(=O)(=O)c2cn(C)cn2)CC1 | 44% | 8% |  |
| Cn1cnc(S(=O)(=O)N(CCN(Cc2cncn2C)c2ccc(Br)cc2)Cc2ccccn2)c1 |  |  | Selectivity ratio [10]: 44; IC50 [8]: 1.9 nM |

| Structure (SMILES) | inhibition [1] | inhibition [2] | also measured |
| --- | --- | --- | --- |
| O=S(=O)(c1cccc2cccnc12)N(CCN(Cc1c[nH]cn1)c1ccccc1)Cc1ccccc1 | 0% |  |  |
| C=CCN(CCN(Cc1cncn1C)c1ccc(C#N)cc1)S(=O)(=O)c1cn(C)cn1 | 42% | 1% |  |
| CN(C)c1cccc2c(S(=O)(=O)N(CCN(Cc3c[nH]cn3)c3ccccc3)Cc3ccccc3)cccc12 | 0% |  |  |
| Cn1cnc(S(=O)(=O)N(CCN(Cc2cncn2C)c2ccc(Br)cc2)Cc2ccccc2)c1 | 95% | 70% | IC50 [8]: 2 nM |
| Cn1cnc(S(=O)(=O)N(CCN(Cc2cncn2C)c2ccc(C#N)cc2)Cc2ccc(-c3ccccc3)cc2)c1 | 19% | 10% | Selectivity ratio [10]: 3.7; IC50 [8]: 240 nM; T1/2 (Mus musculus): 3 min |
| Cn1cnc(S(=O)(=O)N(CCN(Cc2cncn2C)c2ccc(C#N)cc2)CCn2cccc2)c1 | 56% | 11% |  |
| Cn1cnc(S(=O)(=O)N(CCN(Cc2cncn2C)c2ccc(C#N)cc2)Cc2cccc(-c3ccccc3)c2)c1 | 93% | 56% |  |
| Cn1cnc(S(=O)(=O)N(CCN(Cc2cncn2C)c2ccc(C#N)cc2)Cc2ccccn2)c1 | 93% | 64% | IC50 [8]: 2.1 nM |
| Cn1cnc(S(=O)(=O)N(CCN(Cc2cncn2C)c2ccc(C#N)cc2)Cc2ccncc2)c1 | 62% | 22% |  |
| Cc1ccccc1CN(CCN(Cc1cncn1C)c1ccc(-c2ccccc2)cc1)S(=O)(=O)c1cn(C)cn1 | 85% | 49% | IC50 [8]: 8 nM; EC50 (Plasmodium falciparum [5]): 2600 nM |
| Cn1cncc1CN(CCN(Cc1ccccc1)S(=O)(=O)c1cccc2cccnc12)c1ccc(C#N)cc1 | 35% | 14% |  |
| CN(C)c1cccc2c(S(=O)(=O)N(CCN(Cc3cncn3C)c3ccc(C#N)cc3)Cc3ccccc3)cccc12 | 29% | 6% | Selectivity ratio [10]: 3.3; IC50 [8]: 55 nM |
| Cn1cnc(S(=O)(=O)N(CCN(Cc2cncn2C)c2ccc(C#N)cc2)CC2CCOCC2)c1 | 84% | 28% |  |
| Cn1cncc1CN(CCN(Cc1ccccc1)S(=O)(=O)c1cccs1)c1ccc(C#N)cc1 | 74% | 17% |  |
| O=S(=O)(c1ccccc1)N(CCN(Cc1c[nH]cn1)c1ccccc1)Cc1ccccc1 | 7% |  |  |
| C=C(C)CN(CCN(Cc1cncn1C)c1ccc(C#N)cc1)S(=O)(=O)c1cn(C)cn1 | 77% | 6% |  |
| CC(=O)N(CCN(Cc1cncn1C)c1ccc(C#N)cc1)Cc1ccccc1 | 56% | 0% |  |
| CC(C)C(=O)N1CCC(CN(CCN(Cc2cncn2C)c2ccc(C#N)cc2)S(=O)(=O)c2cn(C)cn2)CC1 | 92% | 57% |  |
| Cc1cccc(CN(CCN(Cc2cncn2C)c2ccc(C#N)cc2)S(=O)(=O)c2cn(C)cn2)c1 | 94% | 61% | EC50 (Plasmodium falciparum [5]): 1000 nM; EC50 (Plasmodium falciparum [9]): 300 nM |
| Cn1cnc(S(=O)(=O)N(CCN(Cc2cncn2C)c2ccc(C#N)cc2)CC2CCN(C(=O)OC(C)(C)C)CC2)c1 | 96% | 81% |  |
